Laboratory results taken from ChEMBL document CHEMBL1141375, “Synthesis and cell-based activity of a potent and selective protein tyrosine phosphatase 1B inhibitor prodrug” (J Med Chem, 2007).

Legend:
Type in all cases: functional, cell-based
[1] = molecular target: Insulin receptor (Homo sapiens) (UniProt P06213); assay: Increase in insulin-induced IRbeta phosphorylation in human HepG2 cells after 1 hr at 100 nM
In short: (§1)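 HepG2 (MEM, 2 mM L-glutamine, 1 mM pyruvate, 10% FBS, 5% CO2) grown to 60-80% confluence, serum-starved 5 h, exposed 1 h to prodrug (0, 5, 20, 100 nM), then 100 nM insulin or none for 5 min. Lysates run on SDS-PAGE, blotted with anti-phospho-IRβ (pY1162/1163) and anti-phospho-ERK1/2, β-actin loading control; bands quantified densitometrically as fold over insulin-only.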

[2] = molecular target: Insulin receptor (Homo sapiens) (UniProt P06213); assay: Increase in insulin-induced ERK phosphorylation in HepG2 cells after 60 mins at 20 nM
In short: (§2)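 Time course in subconfluent HepG2 cells. Preincubation with 20 nM prodrug for various periods (5, 20, 60 min), then 5 min with or without 100 nM insulin. Lysates resolved by SDS-PAGE, transferred to nitrocellulose and probed for phospho-IRβ and phospho-ERK1/2. Result expressed as increase in insulin-induced phosphorylation.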

[3] = molecular target: Insulin receptor (Homo sapiens) (UniProt P06213); assay: Increase in insulin-induced IRbeta phosphorylation in HepG2 cells after 5 mins at 20 nM; in short: as §2
[4] = molecular target: Insulin receptor (Homo sapiens) (UniProt P06213); assay: Increase in insulin-induced ERK phosphorylation in human HepG2 cells after 1 hr at 20 nM; in short: as §1
[5] = molecular target: Insulin receptor (Homo sapiens) (UniProt P06213); assay: Increase in insulin-induced ERK phosphorylation in human HepG2 cells after 1 hr at 100 nM; in short: as §1
[6] = molecular target: Insulin receptor (Homo sapiens) (UniProt P06213); assay: Increase in insulin-induced IRbeta phosphorylation in HepG2 cells after 20 mins at 20 nM; in short: as §2
[7] = molecular target: Insulin receptor (Homo sapiens) (UniProt P06213); assay: Increase in insulin-induced IRbeta phosphorylation in HepG2 cells after 60 mins at 20 nM; in short: as §2
[8] = molecular target: Insulin receptor (Homo sapiens) (UniProt P06213); assay: Increase in insulin-induced IRbeta phosphorylation in HepG2 cells after 2 hrs at 20 nM
[9] = molecular target: Insulin receptor (Homo sapiens) (UniProt P06213); assay: Increase in insulin-induced IRbeta phosphorylation in human HepG2 cells after 1 hr at 20 nM; in short: as §1
[10] = molecular target: Insulin receptor (Homo sapiens) (UniProt P06213); assay: Increase in insulin-induced ERK phosphorylation in HepG2 cells after 20 mins at 20 nM

Sequence of Insulin receptor (Homo sapiens) (P06213 28-758 limits assumed): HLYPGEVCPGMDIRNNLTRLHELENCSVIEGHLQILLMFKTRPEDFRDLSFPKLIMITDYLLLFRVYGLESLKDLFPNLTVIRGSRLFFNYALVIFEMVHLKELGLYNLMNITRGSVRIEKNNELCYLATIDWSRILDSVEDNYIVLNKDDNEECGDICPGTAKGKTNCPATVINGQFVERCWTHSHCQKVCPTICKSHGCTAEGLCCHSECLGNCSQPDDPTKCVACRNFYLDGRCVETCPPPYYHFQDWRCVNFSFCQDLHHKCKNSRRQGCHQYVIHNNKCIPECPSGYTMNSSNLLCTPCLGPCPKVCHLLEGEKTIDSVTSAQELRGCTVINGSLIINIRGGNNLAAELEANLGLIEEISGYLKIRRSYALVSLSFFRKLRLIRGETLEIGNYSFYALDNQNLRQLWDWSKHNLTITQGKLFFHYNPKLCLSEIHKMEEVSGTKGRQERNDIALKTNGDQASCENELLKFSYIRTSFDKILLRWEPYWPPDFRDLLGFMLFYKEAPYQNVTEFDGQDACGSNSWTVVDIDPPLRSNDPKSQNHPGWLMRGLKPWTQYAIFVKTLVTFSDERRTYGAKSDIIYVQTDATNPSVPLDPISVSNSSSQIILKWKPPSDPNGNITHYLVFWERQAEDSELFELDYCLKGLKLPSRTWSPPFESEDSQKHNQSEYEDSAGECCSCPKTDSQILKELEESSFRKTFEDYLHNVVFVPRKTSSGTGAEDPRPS
Sequence of Insulin receptor (Homo sapiens) (P06213 763-1382 limits assumed): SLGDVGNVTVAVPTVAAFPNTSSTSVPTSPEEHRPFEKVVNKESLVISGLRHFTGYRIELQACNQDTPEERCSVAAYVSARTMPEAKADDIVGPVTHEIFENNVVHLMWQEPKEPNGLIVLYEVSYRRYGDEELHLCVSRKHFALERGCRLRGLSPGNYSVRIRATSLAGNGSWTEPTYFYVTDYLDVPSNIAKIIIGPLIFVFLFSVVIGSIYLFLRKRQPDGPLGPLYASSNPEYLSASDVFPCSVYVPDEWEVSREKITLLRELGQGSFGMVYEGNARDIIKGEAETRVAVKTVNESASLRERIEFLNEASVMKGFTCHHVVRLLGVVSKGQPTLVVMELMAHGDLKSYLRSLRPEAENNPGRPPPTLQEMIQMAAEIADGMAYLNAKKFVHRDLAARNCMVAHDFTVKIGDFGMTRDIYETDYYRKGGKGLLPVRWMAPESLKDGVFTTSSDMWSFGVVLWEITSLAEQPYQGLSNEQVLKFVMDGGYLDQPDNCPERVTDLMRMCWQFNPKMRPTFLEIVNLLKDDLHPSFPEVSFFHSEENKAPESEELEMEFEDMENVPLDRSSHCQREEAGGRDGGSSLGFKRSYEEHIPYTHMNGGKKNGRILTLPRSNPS

Structure (SMILES): CN(CCCCCl)P(=O)(OCc1ccc([N+](=O)[O-])o1)C(F)(F)c1ccc(CC(=O)N[C@@H](CC(=O)O)C(=O)N[C@@H](Cc2ccc(C(F)(F)P(=O)(OCc3ccc([N+](=O)[O-])o3)N(C)CCCCCl)cc2)C(N)=O)cc1 (stereo not given in full)
- Activity [1]: 2.1
- Activity [2]: 50%
- Activity [3]: 35%
- Activity [4]: 1.3
- Activity [5]: 1.6
- Activity [6]: 1.7
- Activity [7]: 2
- Activity [8]: 2.1
- Activity [9]: 1.9
- Activity [10]: 25%
